pIC50: −log10 of the molar value.

In the first data set the test system is Blood. The experiment in a line: Anti-platelet aggregation activity in rabbit venous blood assessed as inhibition of ADP-induced aggregation at 1.3 uM pre-treated for 2 mins followed by ADP addition by Born turbidimetric method relative to control. It counts as functional. The note with it: Oryctolagus cuniculus. In a few lines:
(§1)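 Platelet-rich plasma from male rabbit (2–3 kg) ear-vein blood, citrate anticoagulated (3.8%, 9:1), spun 1000 rpm 10 min at room temperature; platelet-poor plasma (3000 rpm 10 min) as blank. Compound at 1.3 µM, from DMSO solution (DMSO 0.5% v/v vehicle control), preincubated 2 min in PRP before inducer. Inhibition% = (1 − D/S) × 100, where S is aggregation with solvent.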
For orientation: inhibition means the percentage by which the read-out fell short of the control. For the molecule `CCN1CCN(S(=O)(=O)c2ccc(OC)c(S(=O)(=O)N3CCN(CC)CC3)c2)CC1`, the inhibition at 1.3 µM came to 24.3%.

As to `COc1ccc(S(=O)(=O)N2CCN(Cc3ccccc3)CC2)cc1S(=O)(=O)N1CCN(Cc2ccccc2)CC1`, the inhibition at 1.3 µM was determined as 33.2%.

Regarding `CCOc1ccc(S(=O)(=O)N2CCN(CC)CC2)cc1S(=O)(=O)N1CCN(CC)CC1`, the inhibition at 1.3 µM amounted to 28.8%.

With `COc1ccc(S(=O)(=O)N2CCN(C(C)C)CC2)cc1S(=O)(=O)N1CCN(C(C)C)CC1`, the inhibition at 1.3 µM turned out to be 28.4%.

`COc1ccc(S(=O)(=O)N2CCN(c3ccc(C)cc3)CC2)cc1S(=O)(=O)N1CCN(c2ccc(C)cc2)CC1`: the inhibition at 1.3 µM is 30.4%.

As to `COc1ccc(S(=O)(=O)N2CCN(c3cccc(C)c3)CC2)cc1S(=O)(=O)N1CCN(c2cccc(C)c2)CC1`, the inhibition at 1.3 µM was found to be 21.1%.

Take `CCOc1ccc(S(=O)(=O)N2CCN(Cc3ccccc3)CC2)cc1S(=O)(=O)N1CCN(Cc2ccccc2)CC1`: the inhibition at 1.3 µM was 24%.

Regarding `COc1ccc(S(=O)(=O)N2CCN(C)CC2)cc1S(=O)(=O)N1CCN(C)CC1`, the inhibition at 1.3 µM is 38.2%.

Consider `COc1ccccc1N1CCN(S(=O)(=O)c2ccc(OC)c(S(=O)(=O)N3CCN(c4ccccc4OC)CC3)c2)CC1`, for which the inhibition at 1.3 µM came out at 28.7%.

With `COc1ccc(S(=O)(=O)N2CCN(c3ccccc3C)CC2)cc1S(=O)(=O)N1CCN(c2ccccc2C)CC1`, the inhibition at 1.3 µM came to 38.9%.

Take `CCOc1ccc(S(=O)(=O)N2CCN(c3ccccc3)CC2)cc1S(=O)(=O)N1CCN(c2ccccc2)CC1`: the inhibition at 1.3 µM was found to be 40.1%.

For a further data set, the system named is Blood. As to the kind of experiment: Anti-platelet aggregation activity in rabbit venous blood assessed as inhibition of ADP-induced aggregation pre-treated for 2 mins followed by ADP addition by Born turbidimetric method. The format is functional, tissue-based. The note with it: Oryctolagus cuniculus. A digest of the protocol:
(§2)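 Rabbit PRP Born turbidimetry with the same 2 min compound preincubation. ADP or arachidonic acid as inducer. Compounds tested at 1.3, 0.65 and 0.325 µM. Inhibition% = (1 − D/S) × 100 versus the solvent control, and IC50 calculated from these inhibition rates.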
The term pIC50 denotes the IC50 on a negative log10 scale, so that one unit is a factor of ten. Consider `COc1ccc(S(=O)(=O)N2CCN(Cc3ccccc3)CC2)cc1S(=O)(=O)N1CCN(Cc2ccccc2)CC1`, for which the pIC50 was 5.94.

Take `COc1ccc(S(=O)(=O)N2CCN(C)CC2)cc1S(=O)(=O)N1CCN(C)CC1`: the pIC50 was 6.01.

As to `COc1ccc(S(=O)(=O)N2CCN(c3ccccc3C)CC2)cc1S(=O)(=O)N1CCN(c2ccccc2C)CC1`, the pIC50 is 6.02.

With `CCOc1ccc(S(=O)(=O)N2CCN(c3ccccc3)CC2)cc1S(=O)(=O)N1CCN(c2ccccc2)CC1`, the pIC50 was 6.04.

For another data set, the system named is Blood. The experiment in a line: Anti-platelet aggregation activity in rabbit venous blood assessed as inhibition of arachidonic acid-induced aggregation at 1.3 uM pre-treated for 2 mins followed by ADP addition by Born turbidimetric method relative to control. It counts as functional. The conditions noted are these: Oryctolagus cuniculus. A digest of the protocol: as §1
For `CCN1CCN(S(=O)(=O)c2ccc(OC)c(S(=O)(=O)N3CCN(CC)CC3)c2)CC1`, the inhibition at 1.3 µM worked out at 22.4%.

Regarding `COc1ccc(S(=O)(=O)N2CCN(Cc3ccccc3)CC2)cc1S(=O)(=O)N1CCN(Cc2ccccc2)CC1`, the inhibition at 1.3 µM came to 38.5%.

Consider `CCOc1ccc(S(=O)(=O)N2CCN(CC)CC2)cc1S(=O)(=O)N1CCN(CC)CC1`, for which the inhibition at 1.3 µM is 29.9%.

For `COc1ccc(S(=O)(=O)N2CCN(C(C)C)CC2)cc1S(=O)(=O)N1CCN(C(C)C)CC1`, the inhibition at 1.3 µM came out at 27.1%.

For `COc1ccc(S(=O)(=O)N2CCN(c3ccc(C)cc3)CC2)cc1S(=O)(=O)N1CCN(c2ccc(C)cc2)CC1`, the inhibition at 1.3 µM worked out at 34.1%.

Consider `COc1ccc(S(=O)(=O)N2CCN(c3cccc(C)c3)CC2)cc1S(=O)(=O)N1CCN(c2cccc(C)c2)CC1`, for which the inhibition at 1.3 µM was 33.7%.

`CCOc1ccc(S(=O)(=O)N2CCN(Cc3ccccc3)CC2)cc1S(=O)(=O)N1CCN(Cc2ccccc2)CC1`: the inhibition at 1.3 µM is 20.1%.

With `COc1ccc(S(=O)(=O)N2CCN(C)CC2)cc1S(=O)(=O)N1CCN(C)CC1`, the inhibition at 1.3 µM worked out at 29.5%.

In the case of `COc1ccccc1N1CCN(S(=O)(=O)c2ccc(OC)c(S(=O)(=O)N3CCN(c4ccccc4OC)CC3)c2)CC1`, the inhibition at 1.3 µM amounted to 28.1%.

In the case of `COc1ccc(S(=O)(=O)N2CCN(c3ccccc3C)CC2)cc1S(=O)(=O)N1CCN(c2ccccc2C)CC1`, the inhibition at 1.3 µM turned out to be 36.9%.

With `CCOc1ccc(S(=O)(=O)N2CCN(c3ccccc3)CC2)cc1S(=O)(=O)N1CCN(c2ccccc2)CC1`, the inhibition at 1.3 µM was 23.6%.

A further data set concerns Blood. As to the kind of experiment: Anti-platelet aggregation activity in rabbit venous blood assessed as inhibition of arachidonic acid-induced aggregation pre-treated for 2 mins followed by ADP addition by Born turbidimetric method. The format is functional, tissue-based. The note with it: Oryctolagus cuniculus. In a few lines:
as §2
With `COc1ccc(S(=O)(=O)N2CCN(Cc3ccccc3)CC2)cc1S(=O)(=O)N1CCN(Cc2ccccc2)CC1`, the negative logarithm of the IC50 (pIC50) is 6.48.

As for `COc1ccc(S(=O)(=O)N2CCN(c3ccc(C)cc3)CC2)cc1S(=O)(=O)N1CCN(c2ccc(C)cc2)CC1`, the pIC50 was 6.17.

Regarding `COc1ccc(S(=O)(=O)N2CCN(c3cccc(C)c3)CC2)cc1S(=O)(=O)N1CCN(c2cccc(C)c2)CC1`, the pIC50 was 6.15.

On to `COc1ccc(S(=O)(=O)N2CCN(c3ccccc3C)CC2)cc1S(=O)(=O)N1CCN(c2ccccc2C)CC1`, for which the pIC50 was 6.44.

Another data set relates to Blood. The experiment in a line: Anti-platelet aggregation activity in rabbit venous blood assessed as inhibition of collagen-induced aggregation at 1.3 uM pre-treated for 2 mins followed by ADP addition by Born turbidimetric method relative to control. The conditions noted are these: Oryctolagus cuniculus. The format is functional. A digest of the protocol: as §1
Take `CCN1CCN(S(=O)(=O)c2ccc(OC)c(S(=O)(=O)N3CCN(CC)CC3)c2)CC1`: the inhibition at 1.3 µM turned out to be 42.6%.

In the case of `COc1ccc(S(=O)(=O)N2CCN(Cc3ccccc3)CC2)cc1S(=O)(=O)N1CCN(Cc2ccccc2)CC1`, the inhibition at 1.3 µM was 22.8%.

Turning to `CCOc1ccc(S(=O)(=O)N2CCN(CC)CC2)cc1S(=O)(=O)N1CCN(CC)CC1`, the inhibition at 1.3 µM stood at 41.7%.

Regarding `COc1ccc(S(=O)(=O)N2CCN(C(C)C)CC2)cc1S(=O)(=O)N1CCN(C(C)C)CC1`, the inhibition at 1.3 µM was 49.4%.

Turning to `COc1ccc(S(=O)(=O)N2CCN(c3ccc(C)cc3)CC2)cc1S(=O)(=O)N1CCN(c2ccc(C)cc2)CC1`, the inhibition at 1.3 µM came out at 32.6%.

In the case of `COc1ccc(S(=O)(=O)N2CCN(c3cccc(C)c3)CC2)cc1S(=O)(=O)N1CCN(c2cccc(C)c2)CC1`, the inhibition at 1.3 µM was 54.2%.

As for `CCOc1ccc(S(=O)(=O)N2CCN(Cc3ccccc3)CC2)cc1S(=O)(=O)N1CCN(Cc2ccccc2)CC1`, the inhibition at 1.3 µM was 49.8%.

For the molecule `COc1ccc(S(=O)(=O)N2CCN(C)CC2)cc1S(=O)(=O)N1CCN(C)CC1`, the inhibition at 1.3 µM turned out to be 52.6%.

As for `COc1ccccc1N1CCN(S(=O)(=O)c2ccc(OC)c(S(=O)(=O)N3CCN(c4ccccc4OC)CC3)c2)CC1`, the inhibition at 1.3 µM is 27.6%.

Turning to `COc1ccc(S(=O)(=O)N2CCN(c3ccccc3C)CC2)cc1S(=O)(=O)N1CCN(c2ccccc2C)CC1`, the inhibition at 1.3 µM is 32.1%.

For `CCOc1ccc(S(=O)(=O)N2CCN(c3ccccc3)CC2)cc1S(=O)(=O)N1CCN(c2ccccc2)CC1`, the inhibition at 1.3 µM turned out to be 26.9%.

Test system in another data set: not listed separately
The experiment in a line: Cytotoxicity against mouse L929 cells assessed as cell survival at 10 uM incubated for 48 hrs by CCK-8 assay relative to control. It counts as cell-based. The note with it: read-out: Activity. A digest of the protocol:
(§3)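 L929 mouse fibroblasts seeded at 10,000 cells/well in RPMI-1640 and allowed to attach 24 h at 37 °C. Compounds then added at 10 and 100 µM for 48 h at 37 °C. Medium replaced with fresh medium, CCK-8 added, 30 min further incubation, absorbance read at 450 nm. Viability = Abs(test)/Abs(control) × 100%.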
A general note: Formazan colour is commonly taken as a measure of viable cells.
`COc1ccc(S(=O)(=O)N2CCN(Cc3ccccc3)CC2)cc1S(=O)(=O)N1CCN(Cc2ccccc2)CC1`: the viability at 48 h, 10 µM amounted to 55.6%.

As to `COc1ccc(S(=O)(=O)N2CCN(c3cccc(C)c3)CC2)cc1S(=O)(=O)N1CCN(c2cccc(C)c2)CC1`, the viability at 48 h, 10 µM came to 85.2%.

On to `CCOc1ccc(S(=O)(=O)N2CCN(Cc3ccccc3)CC2)cc1S(=O)(=O)N1CCN(Cc2ccccc2)CC1`, for which the viability at 48 h, 10 µM came out at 55.6%.

`COc1ccc(S(=O)(=O)N2CCN(C)CC2)cc1S(=O)(=O)N1CCN(C)CC1`: the viability at 48 h, 10 µM is 77.8%.

Test system in another data set: not listed separately
As to the kind of experiment: Cytotoxicity against mouse L929 cells assessed as cell survival at 100 uM incubated for 48 hrs by CCK-8 assay relative to control. It counts as cell-based. The note with it: read-out: Activity. A digest of the protocol:
as §3
Regarding `COc1ccc(S(=O)(=O)N2CCN(Cc3ccccc3)CC2)cc1S(=O)(=O)N1CCN(Cc2ccccc2)CC1`, the viability at 48 h, 100 µM turned out to be 22.2%.

Regarding `COc1ccc(S(=O)(=O)N2CCN(c3cccc(C)c3)CC2)cc1S(=O)(=O)N1CCN(c2cccc(C)c2)CC1`, the viability at 48 h, 100 µM amounted to 66.7%.

For the molecule `CCOc1ccc(S(=O)(=O)N2CCN(Cc3ccccc3)CC2)cc1S(=O)(=O)N1CCN(Cc2ccccc2)CC1`, the viability at 48 h, 100 µM was determined as 22.2%.

As for `COc1ccc(S(=O)(=O)N2CCN(C)CC2)cc1S(=O)(=O)N1CCN(C)CC1`, the viability at 48 h, 100 µM came to 33.3%.
